Calls of active or inactive are those of the source. The calls are words filed in the database; no cut-off is given here.
What was measured:
[1] = biological target: T1, Vitamin K-dependent protein C (Homo sapiens, UniProt P04070); test: Competitive inhibition of human APC using S-2366 as substrate
Procedure, shortened: (§1)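 Ki values were calculated from the IC50 values measured in the enzyme screening assays.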

[2] = biological target: T1, Vitamin K-dependent protein C; test: Inhibition of human APC using S-2366 as substrate preincubated for 300 seconds followed by substrate addition measured after 40 mins by spectrophotometric analysis
[3] = biological target: T2, Prothrombin (Homo sapiens, UniProt P00734); test: Inhibition of human thrombin using S-2366 as substrate preincubated for 300 seconds followed by substrate addition measured after 40 mins by spectrophotometric analysis
[4] = biological target: T2, Prothrombin; test: Competitive inhibition of human thrombin using S-2366 as substrate; procedure, shortened: as §1
[5] = species on record: Homo sapiens; test: Selectivity ratio of IC50 for human thrombin to IC50 for human APC
[6] = biological target: T3, Coagulation factor XI (Homo sapiens, UniProt P03951); test: Competitive inhibition of human coagulation factor 11a using S-2366 as substrate; procedure, shortened: as §1
[7] = biological target: T3, Coagulation factor XI; test: Inhibition of human coagulation factor 11a using S-2366 as substrate preincubated for 300 seconds followed by substrate addition measured after 40 mins by spectrophotometric analysis
[8] = tested on: Plasma; test: Antifibrinolytic activity in human citrated plasma assessed as prolongation of clot-lysis time at 101 uM by spectrophotometric analysis; format: functional, cell-free
Procedure, shortened: (§2)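 Citrated plasma from healthy volunteers. Tissue plasminogen activator was added to start plasmin generation, and clot-lysis time was recorded with test compound present (n = 2).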

[9] = biological target: Coagulation factor IX (Homo sapiens) (UniProt P00740); test: Inhibition of coagulation factor 9a (unknown origin)-mediated hydrolysis of Z-D-Arg-Gly-Arg-pNA at 100 uM relative to control
[10] = biological target: T4, Coagulation factor VII (Homo sapiens, UniProt P08709); test: Competitive inhibition of human coagulation factor 7a using spectrozyme as substrate; procedure, shortened: as §1
T4 sequence (P08709 whole entry): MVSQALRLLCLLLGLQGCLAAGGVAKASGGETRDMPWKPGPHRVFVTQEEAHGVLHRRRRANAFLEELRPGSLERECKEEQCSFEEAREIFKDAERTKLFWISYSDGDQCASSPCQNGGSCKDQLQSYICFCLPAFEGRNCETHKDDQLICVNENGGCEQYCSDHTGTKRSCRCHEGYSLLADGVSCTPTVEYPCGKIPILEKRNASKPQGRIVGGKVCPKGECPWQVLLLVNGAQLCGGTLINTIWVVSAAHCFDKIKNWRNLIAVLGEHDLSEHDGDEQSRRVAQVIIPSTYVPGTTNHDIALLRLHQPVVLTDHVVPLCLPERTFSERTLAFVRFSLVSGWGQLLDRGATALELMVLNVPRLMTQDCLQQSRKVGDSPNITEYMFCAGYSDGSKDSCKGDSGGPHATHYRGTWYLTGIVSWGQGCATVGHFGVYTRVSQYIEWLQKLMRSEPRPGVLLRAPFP

[11] = biological target: T4, Coagulation factor VII; test: Inhibition of human coagulation factor 7a using spectrozyme as substrate preincubated for 300 seconds followed by substrate addition measured after 40 mins by spectrophotometric analysis in presence of tissue factor
[12] = biological target: T5, Coagulation factor X (Homo sapiens, UniProt P00742); test: Competitive inhibition of human coagulation factor 10a using S-2765 as substrate; procedure, shortened: as §1
[13] = Lipophilicity, log D of the compound at pH 7.4 by chromatographic method; format: physicochemical; settings: buffer
[14] = biological target: T5, Coagulation factor X; test: Inhibition of human coagulation factor 10a using S-2765 as substrate preincubated for 300 seconds followed by substrate addition measured after 40 mins by spectrophotometric analysis
[15] = tested on: Plasma; test: Antifibrinolytic activity in human citrated plasma assessed as prolongation of clot-lysis time at 28 uM by spectrophotometric analysis; format: functional, cell-free; procedure, shortened: as §2

| Compound | Ki [1] [µM] | IC50 [2] [µM] | IC50 [3] [µM] | Ki [4] [µM] | Ratio IC50 [5] | Ki [6] [µM] | IC50 [7] [µM] | Activity [8] | inhibition [9] | Ki [10] [µM] | IC50 [11] [µM] | Ki [12] [µM] | chromatographic logD [13] | IC50 [14] [µM] | Activity [15] |
| --- | --- | --- | --- | --- | --- | --- | --- | --- | --- | --- | --- | --- | --- | --- | --- |
| N=C(N)c1ccc(CNC(=O)[C@H](Cc2ccc3ccccc3c2)NC(=O)[C@@H](CC2CCCCC2)NCC(=O)O)cc1 | 0.3 | 0.98 | 5.2 | 3 | 5.3 | – | – | – | – | – | – | – | – | – | – |
| N=C(N)NCCC[C@H](NC(=O)[C@@H](CC1CCCCC1)NCCC(=O)O)C(=O)NCc1ccc(C(=N)N)cc1 | 0.8 | 2.8 | 5.2 | 3 | 1.8 | > 19 | > 44 | – | – | – | – | – | – | – | – |
| N=C(N)c1ccc(CNC(=O)C(CCC2CCNCC2)NC(=O)[C@H](N)CC2CCCCC2)cc1 (mixture of isomers) | 0.9 | 3.1 | 28 | 15 | 8.9 | – | – | – | – | – | – | – | – | – | – |
| N=C(N)c1ccc(CNC(=O)C2(NC(=O)[C@H](NCC(=O)O)C3CCCCC3)Cc3ccccc3C2)cc1 | 0.5 | 1.7 | 36 | 19 | 21 | > 19 | > 44 | Active | 40% | 7 | 8.9 | 16 | 0.93 | 48 | – |
| N=C(N)c1ccc(CNC(=O)C(CCC2CCNCC2)NC(=O)[C@@H](CC2CCCCC2)NCC(=O)O)cc1 (mixture of isomers) | 0.3 | 0.92 | 22 | 12 | 23 | > 19 | > 44 | – | inactive | > 100 | > 133 | > 43 | < 0 | > 130 | Active |
| N=C(N)c1ccc(CNC(=O)[C@H](CC2CCCN2)NC(=O)[C@@H](CC2CCCCC2)NCC(=O)O)cc1 (mixture of isomers) | 1.6 | 5.6 | 7 | 4 | 1.3 | – | – | – | – | – | – | – | – | – | – |
| N=C(N)c1ccc(CNC(=O)C(Cc2ccc(CN)cc2)NC(=O)[C@@H](CC2CCCCC2)NCC(=O)O)cc1 (mixture of isomers) | 0.3 | 1.1 | 3.7 | 2 | 3.3 | 19 | 43 | – | – | – | – | 14 | – | 42 | – |
| N#Cc1ccc(CC(NC(=O)[C@@H](CC2CCCCC2)NCC(=O)O)C(=O)NCc2ccc(C(=N)N)cc2)cc1 (mixture of isomers) | 1.1 | 3.8 | 3.8 | 2 | 5.4 | – | – | – | – | – | – | – | – | – | – |
| N=C(N)c1ccc(CNC(=O)[C@H](Cc2ccc(O)cc2)NC(=O)[C@@H](CC2CCCCC2)NCC(=O)O)cc1 | 0.1 | 0.26 | 3.9 | 2 | 15 | 0.8 | 1.9 | – | – | – | – | 8 | 0.02 | 23 | – |
| N=C(N)c1ccc(CNC(=O)[C@H](Cc2ccc(N)cc2)NC(=O)[C@@H](CC2CCCCC2)NCC(=O)O)cc1 | 0.04 | 0.13 | 0.9 | 0.5 | 6.9 | 0.3 | 0.58 | – | – | – | – | > 15 | – | > 44 | – |
| N=C(N)c1ccc(CNC(=O)[C@@H]2CCN2C(=O)[C@H](NCC(=O)O)C2CCCCC2)cc1 | – | 1.3 | – | – | – | – | 20 | – | – | – | 3.3 | – | – | 21 | – |
| N=C(N)c1ccc(CNC(=O)[C@@H](NC(=O)[C@@H](CC2CCCCC2)NCC(=O)O)C2CCNCC2)cc1 | 0.9 | 3.1 | 26 | 14 | 8.4 | > 19 | > 44 | – | – | – | – | – | – | – | – |
| N=C(N)NCCC[C@H](NC(=O)[C@@H](CC1CCCCC1)NCC(=O)O)C(=O)NCc1ccc(C(=N)N)cc1 | 0.1 | 0.47 | 1.3 | 1 | 2.8 | – | – | – | – | – | – | – | – | – | – |
| N=C(N)c1ccc(CNC(=O)[C@H](Cc2ccccc2)NC(=O)[C@@H](CC2CCCCC2)NCC(=O)O)cc1 | 0.2 | 0.67 | 6.1 | 3 | 9.1 | – | – | – | – | – | – | – | – | – | – |
| N=C(N)c1ccc(CNC(=O)C(CCC2CCNCC2)NC(=O)[C@@H](NCC(=O)O)C2CCCCC2)cc1 (mixture of isomers) | – | > 44 | > 44 | – | 1 | – | – | – | – | – | – | – | – | – | – |
| N=C(N)NCCC[C@H](NC(=O)[C@H](N)C1CCCCC1)C(=O)NCc1ccc(C(=N)N)cc1 | 0.5 | 1.6 | 1.9 | 1 | 1.2 | – | – | – | – | – | – | – | – | – | – |
| N=C(N)c1ccc(CNC(=O)[C@@H](CC2CCCN2)NC(=O)[C@@H](CC2CCCCC2)NCC(=O)O)cc1 (mixture of isomers) | – | > 44 | > 44 | – | 1 | – | – | – | – | – | – | – | – | – | – |
| N=C(N)c1ccc(CNC(=O)C(CC2CCNCC2)NC(=O)[C@@H](CC2CCCCC2)NCC(=O)O)cc1 (mixture of isomers) | 0.4 | 1.3 | 12 | 6 | 9.1 | – | – | – | – | – | – | – | – | – | – |
| N=C(N)c1ccc(CNC(=O)[C@H](Cc2cccc3ccccc23)NC(=O)[C@@H](CC2CCCCC2)NCC(=O)O)cc1 | 0.3 | 1.1 | 12 | 6 | 11 | – | – | – | – | – | – | – | 1.97 | – | – |
